Test results as given in ChEMBL document CHEMBL1949546, “Pyrazoloquinolines as PDE10A inhibitors: discovery of a tool compound” (Bioorg Med Chem Lett, 2012).

Columns and labels:
[1] = Clearance in rat hepatocytes assessed per million cells; format: ADME, cell-based, Hepatocyte; details: read-out: CLH
[2] = AUC (0 to 6 hrs) in rat at 10 mg/kg, po; format: ADME, organism-based; set-up: time < 6 hr, dose 10 mg/kg, route oral; details: plasma
[3] = Clearance in human hepatocytes assessed per million cells; format: ADME, cell-based, Hepatocyte; details: read-out: CLH
[4] = Clearance in monkey hepatocytes assessed per million cells; format: ADME, cell-based, Macaca mulatta, Hepatocyte; details: rhesus monkey, read-out: CLH
[5] = Drug uptake in rat brain after 6 hrs; format: ADME, tissue-based; details: read-out: Drug uptake
In short: (§1)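 Animals were sacrificed at 6 h for ex vivo measurement of plasma concentration (nM) and brain level (ng/g), from which the brain to plasma ratio was derived.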

[6] = Plasma concentration in rat after 6 hrs; format: ADME; in short: as §1
[7] = Ratio of drug level in brain to plasma of rat after 6 hrs; format: ADME; details: read-out: BPR; in short: as §1
[8] = AUC (0 to 6 hrs) in monkey at 3 mg/kg, po; format: ADME, organism-based, Macaca mulatta; set-up: time < 6 hr, dose 3 mg/kg, route oral; details: rhesus monkey, plasma
[9] = Clearance in dog hepatocytes assessed per million cells; format: ADME, cell-based, Canis lupus familiaris, Hepatocyte; details: read-out: CLH
[10] = Half life in monkey at 3 mg/kg, po; format: ADME, organism-based, Macaca mulatta; set-up: dose 3 mg/kg, route oral; details: rhesus monkey, in vivo

For `COc1cc(C)c2nc3[nH]nc(C)c3c(CN3CCCOCC3)c2c1`, the hepatocyte CLint [1] was less than 1 µL/min/1e6 cells, the AUC(0-t) at 6 h [2] was 3.76 µM·h and the hepatocyte CLint [3] was 8 µL/min/1e6 cells.
With `COc1cc(C)c2nc3[nH]nc(C)c3c(C(=O)c3ccncc3)c2c1` the hepatocyte CLint [4] was 66 µL/min/1e6 cells.
With `COc1cc(C)c2nc3[nH]nc(C)c3c(C(O)c3cccnc3)c2c1` (racemic) the hepatocyte CLint [4] was 67 µL/min/1e6 cells.
`COc1cc(C)c2nc3[nH]nc(C)c3c(C(O)c3ccnc(F)c3)c2c1` (racemic) gave a hepatocyte CLint [4] of 66 µL/min/1e6 cells.
Compound `COc1cc(C)c2nc3[nH]nc(C)c3c(C(O)c3ncco3)c2c1` (racemic) has a hepatocyte CLint [4] of 63 µL/min/1e6 cells.
With `COc1cc(C)c2nc3[nH]nc(C)c3c(C(O)c3cncn3C)c2c1` (racemic) the hepatocyte CLint [4] was 22 µL/min/1e6 cells.
Compound `COc1ccc(C(O)c2c3cc(OC)cc(C)c3nc3[nH]nc(C)c23)cc1` (racemic) has a hepatocyte CLint [4] of 60 µL/min/1e6 cells.
In the case of `COc1cc(C)c2nc3[nH]nc(C)c3c(C(O)c3ccc(F)cc3)c2c1` (racemic), the hepatocyte CLint [4] is reported as 63 µL/min/1e6 cells.
Work on `COc1cc(C)c2nc3[nH]nc(C)c3c(C(C#N)c3ccccc3)c2c1` (racemic) yielded a hepatocyte CLint [4] of 64 µL/min/1e6 cells.
With `COc1cc(C)c2nc3[nH]nc(C)c3c(C(C)(O)c3ccncc3)c2c1` (racemic) the hepatocyte CLint [4] was 66 µL/min/1e6 cells.
Compound `Cc1cc(Cl)cc2c(C(O)c3ccncc3)c3c(C)n[nH]c3nc12` (racemic) has a hepatocyte CLint [4] of 25 µL/min/1e6 cells.
Work on `Cc1cc(Cl)cc2c(C(O)c3cccnc3)c3c(C)n[nH]c3nc12` (racemic) yielded a concentration at 6 h [5] of 115 ng/g, a concentration at 6 h [6] of 810 nM and a hepatocyte CLint [1] of 26 µL/min/1e6 cells. It also gave an AUC(0-t) at 6 h [2] of 11 µM·h, a hepatocyte CLint [4] of 46 µL/min/1e6 cells and a Kp at 6 h [7] of 1.5. It also gave a hepatocyte CLint [3] of 5 µL/min/1e6 cells.
Compound `Cc1cc(Cl)cc2c(C(O)c3ccnc(F)c3)c3c(C)n[nH]c3nc12` (racemic) has a hepatocyte CLint [4] of 37 µL/min/1e6 cells.
In the case of `Cc1ncc(C(O)c2c3cc(Cl)cc(C)c3nc3[nH]nc(C)c23)cn1` (racemic), the AUC(0-t) at 6 h [8] is reported as 11.5 µM·h, the hepatocyte CLint [9] is reported as 7 µL/min/1e6 cells and the concentration at 6 h [5] is reported as less than 14 ng/g. The concentration at 6 h [6] was 220 nM, the hepatocyte CLint [1] was 11 µL/min/1e6 cells and the AUC(0-t) at 6 h [2] was 4.29 µM·h. For the same compound, the hepatocyte CLint [4] was 8 µL/min/1e6 cells, the Kp at 6 h [7] was less than 0.18 and the hepatocyte CLint [3] was 2 µL/min/1e6 cells. It also gave a half-life [10] of 426 min.
In the case of `COc1cc(C)c2nc3[nH]nc(C)c3c(C(O)c3ccncc3)c2c1` (single isomer, unassigned; (+)), the hepatocyte CLint [4] is reported as 66 µL/min/1e6 cells.
`COc1cc(C)c2nc3[nH]nc(C)c3c(C(F)c3ccncc3)c2c1` (single isomer, unassigned; (-)) showed a hepatocyte CLint [4] of 62 µL/min/1e6 cells.
